Screening data: PubChem, several laboratories
Efflux pump mplx: blocks antifungal efflux pumps in multiplex yeast assay; S. cerevisiae Candida pump triplex, Nile Red efflux; inhibition, % at 10 µM; 330,000 compounds, 0.44% hits; AID 485275;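 active = plate passing quality check with inhibition over a set limit, or well fluorescence over plate mean plus 4 SD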;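 note: Nile Red retained in pooled yeast measured as flow cytometry median fluorescence; 0% = buffer negative control and 100% = Enniatin B positive control; higher means more Nile Red kept so more efflux inhibition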
ARFGAP1 inh: rat ARFGAP1 inhibition. Arfgap1-stimulated ARF1 GTP hydrolysis, GDP FP detection. inhibition, % at 16.5 µM. 360,000 compounds, 0.26% hits;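 active = inhibition above a per-plate limit, mean inhibition of low control wells plus 3 SD, cut at about 25% in these data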;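 note: 0% = DMSO wells with enzyme and 100% = wells lacking Arfgap1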
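System: truncated rat Arfgap1 GAP domain / Benchmarks: high control wells lacking Arfgap1, low control full reaction with DMSO / Times: compound-enzyme preincubation 20 min, reaction 120 min, detection 60 min, 25 °C / Repeats: one replicate per compound / Also added: human ARF1(Δ1-17)-GTP substrate / Measured by: Tracer-displacement fluorescence polarization with EDTA stop, 620/688 nm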
ASAP1 GAP inh: ASAP1 ArfGAP inhibition | Q9ULH1 | ASAP1-stimulated ARF1 GTP hydrolysis, GDP FP detection | inhibition, % at 16.5 µM | 360,000 compounds, 0.19% hits | AID 624377; in the data active = inhibition above about 25%;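 note: 0% = vehicle with enzyme and substrate and 100% = no enzyme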
Rtt109 HAT inh: blocks Candida albicans Rtt109/Vps75 acetyltransferase activity; Q5AAJ8; 330,000 compounds, 0.16% hits; AID 540336; inhibition, % at 34.9 µM; purified Rtt109/Vps75, ThioGlo CoA-SH fluorescence, 4 h;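 active = inhibition of at least 50% in every replicate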
Target sequence (Q5AAJ8 whole entry, looked up): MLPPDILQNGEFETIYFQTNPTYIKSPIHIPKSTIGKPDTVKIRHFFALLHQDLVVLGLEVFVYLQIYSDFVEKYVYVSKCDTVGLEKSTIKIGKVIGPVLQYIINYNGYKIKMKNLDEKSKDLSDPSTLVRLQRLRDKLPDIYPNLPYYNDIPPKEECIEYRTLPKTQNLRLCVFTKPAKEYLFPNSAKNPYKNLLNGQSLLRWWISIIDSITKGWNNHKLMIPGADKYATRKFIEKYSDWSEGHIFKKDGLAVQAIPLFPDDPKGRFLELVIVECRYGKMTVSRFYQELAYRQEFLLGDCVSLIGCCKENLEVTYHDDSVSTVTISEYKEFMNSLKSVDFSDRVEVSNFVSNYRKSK
FGF22 binding: shifts melting point of recombinant human FGF22; 340,000 compounds, 1.5% hits; Q9HCT0; activity (Tm shift, normalised), % at 9.99 µM; recombinant FGF22 thermal shift, SYPRO orange fluorescence; percent of sucrose octasulfate shift, DMSO zero;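 active = mean Tm shift, scaled 0 neutral to 100 positive control, at about 1.3% or above, every replicate too, limit read from the data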
Target sequence (Q9HCT0 whole entry, looked up): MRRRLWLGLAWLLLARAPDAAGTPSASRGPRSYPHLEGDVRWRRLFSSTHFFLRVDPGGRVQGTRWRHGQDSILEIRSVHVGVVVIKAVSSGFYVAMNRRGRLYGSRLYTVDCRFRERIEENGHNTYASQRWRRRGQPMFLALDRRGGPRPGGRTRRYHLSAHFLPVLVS
Active calls of the source: *; / = not tested or not shown. Only some compounds are listed: those with a hit (about 1.9% of all), similar ones and a draw of the others.

SMILES | Efflux pump mplx | ARFGAP1 inh | ASAP1 GAP inh | Rtt109 HAT inh | FGF22 binding
Cc1cnc(CN2CCc3c([nH]c4ccccc34)C2CC(C)C)[nH]1 (configuration not stated) | 0 | 9 | 11 | -3 | 43*
COc1cc(NC(=O)c2cc(C)on2)cc(C(=O)Nc2cccc(C(F)(F)F)c2)c1 | 0 | 12 | 7 | -3 | 1
COc1cc(/C=N/N2C(=O)CSC2=S)ccc1O | 0 | -3 | 5 | 25 | /
Cc1ccc(C(=O)Nc2nc(=O)n(C(=O)c3ccccc3C)s2)cc1 | 0 | -1 | -6 | 10 | /
COc1cc(NC(=O)COC(=O)C=C(C)C)c(C)cc1[N+](=O)[O-] | 0 | 4 | 3 | -7 | 44*
O=C(COc1ccc([N+](=O)[O-])cc1Cl)N(C1CCCCC1)C1CCS(=O)(=O)C1 (configuration not stated) | / | -3 | 24 | 3 | 0
C#CCOCCOCCOCCNc1nc(N2CCN(C(=O)CCCCCCCCCCNC(=O)[C@H](CCCN=C(N)N)n3cc(C[C@@H](C)CC)nn3)CC2)nc(N2CCN(C(=O)CCCCCCCCCCNC(=O)[C@@H]([C@H](C)CC)n3cc(CCCCCN)nn3)CC2)n1 | 4.8* | / | / | / | /
CCS(=O)(=O)Nc1ccc2c(c1)C(=O)N(C)[C@@H]1CC[C@H](CC(=O)NCCOC)O[C@H]1CO2 | / | / | / | / | 0
COc1ccc(CCNC(=O)[C@@H](NC(=O)N2CCn3c2nc2ccccc23)C(C)C)cc1OC | 0 | 7 | 2 | 23 | 0
C/C=C/c1cnc2c(c1)C(=O)N([C@@H](C)CO)C[C@H](C)[C@@H](CN(C)C(=O)Nc1ccc(C(F)(F)F)cc1)O2 | / | / | / | / | 0
C/C=C/C(=O)OCC(=O)Nc1ccc(C)c(S(=O)(=O)N(C)C)c1 | 0 | -14 | -6 | 2 | 44*
CS(=O)(=O)c1ccc(Cl)c(NC(=O)CSc2nnc3n2CCCCC3)c1 | / | 8 | -10 | / | 44*
Fc1cccc(C2NN=C(c3ccccc3)S2)c1 (configuration not stated) | 0 | -4 | -3 | / | 44*
Cc1cccc(NC(=O)CCc2c(C)nn(-c3ccc(N4CCOCC4)nn3)c2C)c1 | 0 | -3 | 3 | -3 | 0
Cc1c(-c2cccc(NC(=O)c3ccco3)c2)nc2ncccn12 | 0 | 5 | 3 | -2 | 44*
COc1ccc(NC(=O)CSc2nccn2C)cc1S(N)(=O)=O | 0 | -3 | 1 | 15 | 2.4*
O=C(CSc1cc(Cl)ccc1Cl)NCCCn1ccnc1 | 0 | -7 | 17 | 9 | 0
CC(C)c1ccc(CC(NC(=O)c2ccccc2)C(=O)NCC(=O)O)cc1 (configuration not stated) | 0 | -11 | -2 | 0 | 43*
CCOc1cc(/C=N/NC(=O)CSc2nncn2C)ccc1OCc1cccc(C)c1 | -1 | -6 | 2 | 50* | /
CCN(C(=O)COC(=O)c1ccccc1O)c1nc2ccccc2s1 | 0 | 1 | 5 | -1 | 43*
O=C(Nc1ccccc1)c1cc2n(n1)C(C(F)(F)F)CC(C1CC1)N2 (configuration not stated) | 0 | 4 | 13 | -1 | 43*
CC(C)CC#Cc1ccc2c(c1)O[C@H](CN(C)Cc1ccccc1F)[C@H](C)CN([C@H](C)CO)S2(=O)=O | / | / | / | / | 0
CCN(C[C@H]1N[C@@](Cc2ccccc2)(C(=O)OC)[C@H]2C(=O)N(C)C(=O)[C@@H]12)C(=O)c1ccc(C(C)(C)C)cc1 | 0 | -1 | -4 | 8 | 0
O=C(NCCC1=CCCCC1)Nc1ccc2nsnc2c1 | 0 | -6 | 10 | -27 | 43*
O=C(CCc1nnc(C2(c3ccc(Cl)cc3)CCC2)o1)NC1CC1 | 0 | 7 | 10 | 0 | 44*
SMILES | Efflux pump mplx | ARFGAP1 inh | ASAP1 GAP inh | Rtt109 HAT inh | FGF22 binding
O=C(NCC(c1ccc(F)cc1)N1CCOCC1)c1ccccc1F (configuration not stated) | 0 | -4 | 5 | 1 | 0
CCN(CC)C(=O)c1ccc(-c2nnc(Nc3ccc(C(=O)NC)cc3)c3ccccc23)cc1 | 0 | 18 | 7 | -2 | 0
COc1cccc(C(=O)Nc2ccc3c(c2)C(=O)N(C)[C@@H]2CC[C@@H](CC(=O)N[C@@H](C)c4ccccc4)O[C@H]2CO3)c1 | / | / | / | / | 0
Cc1ccc(OCC(=O)O)c(-n2nc3ccccc3n2)c1 | 0 | 3 | -2 | 26 | /
CCN1CCN(c2ccc(S(=O)(=O)N3CCOCC3)cc2NC(=O)/C=C/c2ccc(OC)c(OC)c2)CC1 | 0 | 21 | 20 | 3 | /
Cc1cc(C(=O)NCC(=O)OCC(=O)NCCc2ccccc2)ccc1[N+](=O)[O-] | 0 | 9 | 17 | 12 | 44*
CCN(c1ccccc1)S(=O)(=O)c1cc2c(cc1C)N(C)CCO2 | 0 | -7 | 4 | -2 | 43*
CSCC[C@H](NC(=O)OC(C)(C)C)C(=O)N/N=C/c1cccc2nccnc12 | 0 | 5 | 2 | 4 | 0
S=C1NCCOCCOCCOCCNC(=S)N2CCOCCOCCN1CCOCCOCC2 | 0 | 17 | -8 | -5 | 43*
CN1C(C(=O)NCCc2cccs2)CC2Cn3c(nc4ccccc43)C21 (configuration not stated) | 0 | -1 | -3 | -22 | 0
COc1ccc(S(=O)(=O)Oc2cccc(/C=N/N=C3/NC(=O)C(CC(=O)O)S3)c2)cc1 (configuration not stated) | 0 | 3 | -3 | 0 | 2.6*
O=c1[nH]c(C2CCN(S(=O)(=O)c3cccc(C(F)(F)F)c3)CC2)nc2c1nnn2Cc1cccc(F)c1 | 2 | -2 | 11 | 2 | 1
CCCCCCCCCCCCCCCCn1cc[n+](CC(C)=O)c1 | / | / | / | 112* | /
O=C(NNc1ccccc1)C(=O)NNS(=O)(=O)c1ccc(CCCl)cc1 | 0 | -9 | 6 | 65* | 0
COCCN1CCN(Cc2cn(C)nc2-c2ccc(Oc3ccccc3)cc2)CC1 | 0 | 11 | 2 | 1 | 0
O=C(Nc1nc(-c2ccccn2)cs1)c1ccc2c(c1)OCCO2 | 0 | 12 | 9 | -5 | 0
CCCCCCCC1CC(=O)C=C(C)C1C(=O)OCC (configuration not stated) | 0 | 6 | -14 | / | 0
COc1cc([N+](=O)[O-])cc(/C=C2/SC(=S)N(Cc3ccccc3)C2=O)c1O | 3.0* | 3 | 6 | 2 | 0
N#C/C(=C\Nc1ccccc1SC(F)(F)F)c1nc(-c2ccccc2)cs1 | 0 | 2 | 12 | / | 0
CCOC(=O)CSc1ncnc2c1nnn2-c1ccc(F)cc1 | 0 | 2 | 7 | -2 | /
N/C(=N\OC(=O)c1cccc2ccccc12)c1ccc(Br)cc1 | 0 | 0 | 12 | 0 | 44*
O=C(Nc1ccc(Cl)cn1)c1ccc([N+](=O)[O-])o1 | / | 3 | -3 | 18 | 43*
C[C@@]12C(=O)N(c3ccc(Br)cc3)C(=O)N1[C@@H]1c3ccccc3OC[C@@H]1[C@H]2c1ccccc1 | 0 | 1 | 9 | -8 | 1.5*
CCOC(=O)C1=C(O)/C(=C/c2ccc(OCC(=O)O)c(OCC)c2)SC1=Nc1ccccc1 | 0 | -1 | 14 | 29 | 43*
Cc1ccc(NC(=O)CCSCCC(=O)Nc2ccc(C)c(C)c2)cc1C | 0 | -13 | 1 | 6 | /
CCN(CC)CCOCCn1c(C)ccc1C | / | -5 | -5 | -1 | 43*
